Molecules are shown by their SMILES.

The subject of data set [1] is Rattus norvegicus. Briefly: Toxicity in cholesterol-fed Sprague-Dawley rat assessed as total T4 level at 150 mg/kg/day, po qd for 1 week measured 3 to 6 hrs post last dose (reference value: 3.8 +/- 0.9 ug/dl). The data set is classed as organism-based. Further details: route oral. The settings on record: in vivo.
Data set [2] deals with Rattus norvegicus. As to the kind of experiment: Toxicity in cholesterol-fed Sprague-Dawley rat assessed as TSH level at 150 mg/kg/day, po qd for 1 week measured 3 to 6 hrs post last dose (reference value: 3.0 +/- 1.0 uIU/ml). The data set is classed as organism-based. More on the design: route oral. The settings on record: in vivo.
Data set [3] has as its system Rattus norvegicus. Briefly: Toxicity in cholesterol-fed Sprague-Dawley rat assessed as heart weight at 150 mg/kg/day, po qd for 1 week measured 3 to 6 hrs post last dose (reference value: 1.14 +/- 0.12 g). More on the design: route oral. The data set is classed as organism-based. The settings on record: in vivo.
Data set [4] has as its system Rattus norvegicus. As to the kind of experiment: Toxicity in cholesterol-fed Sprague-Dawley rat assessed as heart rate at 150 mg/kg/day, po qd for 1 week measured 3 to 6 hrs post last dose (reference value: 383.0 +/- 26.7 bpm). The settings on record: in vivo. It counts as organism-based. More on the design: route oral.
The test system of data set [5] is Rattus norvegicus. Briefly: Toxicity in cholesterol-fed Sprague-Dawley rat assessed as total T4 level at 6 mg/kg/day, po qd for 1 week measured 3 to 6 hrs post last dose (reference value: 3.8 +/- 0.9 ug/dl). It counts as organism-based. More on the design: route oral. The settings on record: in vivo.
In data set [6] the test system is Rattus norvegicus. As to the kind of experiment: Toxicity in cholesterol-fed Sprague-Dawley rat assessed as TSH level at 6 mg/kg/day, po qd for 1 week measured 3 to 6 hrs post last dose (reference value: 3.0 +/- 1.0 uIU/ml). It counts as organism-based. More on the design: route oral. The settings on record: in vivo.
The test system of data set [7] is Rattus norvegicus. As to the kind of experiment: Toxicity in cholesterol-fed Sprague-Dawley rat assessed as heart weight at 6 mg/kg/day, po qd for 1 week measured 3 to 6 hrs post last dose (reference value: 1.14 +/- 0.12 g). The settings on record: in vivo. More on the design: route oral. The data set is classed as organism-based.
For data set [8], the system named is Rattus norvegicus. Briefly: Toxicity in cholesterol-fed Sprague-Dawley rat assessed as heart rate at 6 mg/kg/day, po qd for 1 week measured 3 to 6 hrs post last dose (reference value: 383.0 +/- 26.7 bpm). It counts as organism-based. Further details: route oral. The settings on record: in vivo.
Data set [9] relates to Rattus norvegicus. As to the kind of experiment: Reduction in plasma triglyceride level in cholesterol-fed Sprague-Dawley rat at 6 mg/kg/day, po qd for 1 week measured 3 to 6 hrs post last dose (reference value: 62 +/- 25 mg/dl). The data set is classed as functional.
In data set [10] the test system is Rattus norvegicus. As to the kind of experiment: Reduction in plasma HDL-cholesterol in cholesterol-fed Sprague-Dawley rat at 6 mg/kg/day, po qd for 1 week measured 3 to 6 hrs post last dose (reference value: 22 +/- 6 mg/dl). It counts as functional.
The test system of data set [11] is Rattus norvegicus. As to the kind of experiment: Reduction in plasma free cholesterol in cholesterol-fed Sprague-Dawley rat at 6 mg/kg/day, po qd for 1 week measured 3 to 6 hrs post last dose (reference value: 36 +/- 9 mg/dl). It counts as functional.
Data set [12] concerns Rattus norvegicus. Briefly: Reduction in plasma LDL-cholesterol in cholesterol-fed Sprague-Dawley rat at 6 mg/kg/day, po qd for 1 week measured 3 to 6 hrs post last dose (reference value: 51 +/- 15 mg/dl). The data set is classed as functional.
In data set [13] the test system is Rattus norvegicus. Briefly: Reduction in plasma total cholesterol in cholesterol-fed Sprague-Dawley rat at 6 mg/kg/day, po qd for 1 week measured 3 to 6 hrs post last dose (reference value: 190 +/- 49 mg/dl). It counts as functional.
A further data set has as its system HepG2. As to the kind of experiment: Selectivity ratio of EC50 for human recombinant transfected in human HepG2 cells to EC50 for human recombinant TRbeta1 transfected in human HepG2. It counts as cell-based.
The next data set relates to CV-1. As to the kind of experiment: Selectivity ratio of EC50 for human recombinant transfected in CV-1 cells to EC50 for human recombinant TRbeta1 transfected in CV-1 cells. The data set is classed as cell-based. The method in brief:
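CV-1 monkey kidney cells grown in DMEM with 10% FBS for 24 h at 37 °C and 5% CO2. Transfected (FuGENE) with hTRα1 or hTRβ1 plus a SEAP reporter for 24 h, then exposed to T3 or test compound for 8-10 h. SEAP was read as A405 of p-nitrophenol (pH 9.8, 30 min, RT). EC50 was set against T3 max = 100%; mean of four experiments; α/β ratio of EC50s.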

Data set [14] concerns the target T1, Thyroid hormone receptor beta (Homo sapiens, UniProt P10828).
T1 sequence (P10828 whole entry): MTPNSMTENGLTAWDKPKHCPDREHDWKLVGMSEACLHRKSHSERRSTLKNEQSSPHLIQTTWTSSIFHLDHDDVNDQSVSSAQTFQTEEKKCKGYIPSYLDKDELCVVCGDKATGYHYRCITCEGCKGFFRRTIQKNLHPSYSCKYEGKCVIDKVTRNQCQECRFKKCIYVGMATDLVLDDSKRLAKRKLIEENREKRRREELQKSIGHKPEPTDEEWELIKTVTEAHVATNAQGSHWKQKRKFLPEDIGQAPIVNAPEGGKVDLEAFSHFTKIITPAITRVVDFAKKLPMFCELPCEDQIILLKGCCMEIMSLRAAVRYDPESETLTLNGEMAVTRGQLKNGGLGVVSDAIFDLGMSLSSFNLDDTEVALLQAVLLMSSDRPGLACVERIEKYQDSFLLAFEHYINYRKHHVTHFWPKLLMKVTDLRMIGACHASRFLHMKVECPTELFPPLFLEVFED
Briefly: Agonist activity at human recombinant TRbeta1 transfected in human HepG2 cells after 8 to 10 hrs by alkaline phosphatase reporter gene assay. It counts as cell-based. On the technique in general: Reporter assays use an easily measured gene product as a stand-in for the process of interest.

In data set [15] the target is T1, Thyroid hormone receptor beta. As to the kind of experiment: Agonist activity at human recombinant TRbeta1 transfected in CV-1 cells after 8 to 10 hrs by alkaline phosphatase reporter gene assay. The data set is classed as cell-based.
For data set [16] the target is unchanged. Briefly: Displacement of [125I]-Triiodothyronine from human recombinant TRbeta1 ligand binding domain after 2 to 3 hrs by beta counting.
In data set [17] the target is T2, Thyroid hormone receptor alpha (Homo sapiens, UniProt P10827).
T2 sequence (P10827 whole entry): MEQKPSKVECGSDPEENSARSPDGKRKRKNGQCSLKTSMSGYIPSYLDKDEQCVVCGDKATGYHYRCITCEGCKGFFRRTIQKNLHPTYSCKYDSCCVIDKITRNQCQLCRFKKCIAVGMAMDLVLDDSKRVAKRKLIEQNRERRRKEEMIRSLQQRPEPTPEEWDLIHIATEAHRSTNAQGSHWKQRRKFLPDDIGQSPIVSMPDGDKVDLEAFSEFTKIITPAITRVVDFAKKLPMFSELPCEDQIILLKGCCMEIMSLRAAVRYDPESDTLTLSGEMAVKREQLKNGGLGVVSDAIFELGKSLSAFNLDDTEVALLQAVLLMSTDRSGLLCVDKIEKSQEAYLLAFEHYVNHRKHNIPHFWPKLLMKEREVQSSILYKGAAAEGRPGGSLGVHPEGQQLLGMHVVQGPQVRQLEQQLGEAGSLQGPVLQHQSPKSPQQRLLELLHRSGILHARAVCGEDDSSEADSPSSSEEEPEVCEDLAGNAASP
Briefly: Displacement of [125I]-Triiodothyronine from human recombinant TRalpha1 ligand binding domain after 2 to 3 hrs by beta counting. Background: Displacement assays read how much labelled ligand stays bound in the presence of the test substance.

One may read the EC50 as the concentration needed to bring the measured effect to its halfway point. In general, IC50 refers to the concentration needed to halve the response being measured. With `Cc1ccc(NC(=O)CC(=O)O)c2ccn(Cc3ccc(O)c(C(C)C)c3)c12`, the Activity was determined as 1.9 µg/dL in the data set with Rattus norvegicus [1]; 1.3 uIU/ml with Rattus norvegicus [2]; 1.18 g in the data set on Rattus norvegicus [3]; 424.3 bpm in the data set on Rattus norvegicus [4]; 2.4 µg/dL in the data set on Rattus norvegicus [5]; 2.7 uIU/ml in the data set with Rattus norvegicus [6]. The Activity in the data set with Rattus norvegicus [7] is 1.12 g; in the data set with Rattus norvegicus [8] it was 401.8 bpm; with Rattus norvegicus [9], 27 mg/dL; in the data set on Rattus norvegicus [10], 20 mg/dL; in the data set on Rattus norvegicus [11], 15 mg/dL; with Rattus norvegicus [12], 20 mg/dL. This molecule also yielded an Activity with Rattus norvegicus [13] of 94 mg/dL. The Ratio EC50 with HepG2 came to 7.2; in the data set on CV-1, 3.4. The values for the EC50 in data set [14] and in [15] were 1300 nM and 3100 nM, respectively. Further, the values for the IC50 in [16] and in [17] were 240 nM and 5200 nM, respectively.

These data come from ChEMBL document CHEMBL3124871, “Synthesis and pharmacological characterization of 1-benzyl-4-aminoindole-based thyroid hormone receptor β agonists” (Bioorg Med Chem, 2014).
